Data: ChEMBL document CHEMBL3259611, “Suppression of inflammatory responses by handelin, a guaianolide dimer from Chrysanthemum boreale, via downregulation of NF-κB signaling and pro-inflammatory cytokine production” (J Nat Prod, 2014)
The source made the active and inactive calls. No cut-off for these calls is given here.

How the values were obtained:
[1] = biological target: T1, Mitogen-activated protein kinase 1 and 3 (ERK2 and ERK1) (Mus musculus) (UniProt P63085+Q63844); assay: Inhibition LPS-induced ERK1/2 phosphorylation at Thr202/Tyr204 in mouse RAW264.7 cells at 40 uM administered 30 mins prior to LPS challenge measured after 30 mins by Western blotting analysis; format: cell-based
T1 sequence (P63085 whole entry, looked up): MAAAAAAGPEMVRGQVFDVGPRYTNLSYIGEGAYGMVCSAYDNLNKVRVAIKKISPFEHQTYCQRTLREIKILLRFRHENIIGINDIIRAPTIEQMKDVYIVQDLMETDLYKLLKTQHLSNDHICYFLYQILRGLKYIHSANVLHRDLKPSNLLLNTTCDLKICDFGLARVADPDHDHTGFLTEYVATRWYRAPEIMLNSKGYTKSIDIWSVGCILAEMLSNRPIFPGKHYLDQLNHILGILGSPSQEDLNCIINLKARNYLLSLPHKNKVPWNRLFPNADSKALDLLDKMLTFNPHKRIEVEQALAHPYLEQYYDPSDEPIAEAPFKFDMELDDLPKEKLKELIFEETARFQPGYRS
T1 sequence (Q63844 whole entry, looked up): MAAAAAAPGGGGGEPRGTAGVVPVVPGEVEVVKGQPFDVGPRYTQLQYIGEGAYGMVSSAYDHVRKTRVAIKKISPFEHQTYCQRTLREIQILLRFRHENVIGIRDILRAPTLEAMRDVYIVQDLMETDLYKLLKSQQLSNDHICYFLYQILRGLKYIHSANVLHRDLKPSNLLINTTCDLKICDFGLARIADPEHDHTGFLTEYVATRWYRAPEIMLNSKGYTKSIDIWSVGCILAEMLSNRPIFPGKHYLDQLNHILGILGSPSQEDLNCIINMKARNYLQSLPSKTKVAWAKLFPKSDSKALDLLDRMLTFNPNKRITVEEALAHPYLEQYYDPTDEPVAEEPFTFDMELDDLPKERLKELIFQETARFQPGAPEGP
In short: (§1)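 RAW 264.7 cells pretreated with compound for 30 min, then stimulated with LPS for 30 min. Protein extracts were Western blotted for phosphorylated ERK and JNK (SDS-PAGE, PVDF, ECL detection).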

[2] = biological target: T2, Nuclear factor NF-kappa-B p105 subunit (Mus musculus) (UniProt P25799); assay: Inhibition of LPS-induced NF-kappaB p50 binding to DNA in mouse RAW264.7 cells at 10 to 40 uM after 1.5 hrs by spectrophotometry in presence of wild type oligonucleotide; format: cell-based
T2 sequence (whole entry): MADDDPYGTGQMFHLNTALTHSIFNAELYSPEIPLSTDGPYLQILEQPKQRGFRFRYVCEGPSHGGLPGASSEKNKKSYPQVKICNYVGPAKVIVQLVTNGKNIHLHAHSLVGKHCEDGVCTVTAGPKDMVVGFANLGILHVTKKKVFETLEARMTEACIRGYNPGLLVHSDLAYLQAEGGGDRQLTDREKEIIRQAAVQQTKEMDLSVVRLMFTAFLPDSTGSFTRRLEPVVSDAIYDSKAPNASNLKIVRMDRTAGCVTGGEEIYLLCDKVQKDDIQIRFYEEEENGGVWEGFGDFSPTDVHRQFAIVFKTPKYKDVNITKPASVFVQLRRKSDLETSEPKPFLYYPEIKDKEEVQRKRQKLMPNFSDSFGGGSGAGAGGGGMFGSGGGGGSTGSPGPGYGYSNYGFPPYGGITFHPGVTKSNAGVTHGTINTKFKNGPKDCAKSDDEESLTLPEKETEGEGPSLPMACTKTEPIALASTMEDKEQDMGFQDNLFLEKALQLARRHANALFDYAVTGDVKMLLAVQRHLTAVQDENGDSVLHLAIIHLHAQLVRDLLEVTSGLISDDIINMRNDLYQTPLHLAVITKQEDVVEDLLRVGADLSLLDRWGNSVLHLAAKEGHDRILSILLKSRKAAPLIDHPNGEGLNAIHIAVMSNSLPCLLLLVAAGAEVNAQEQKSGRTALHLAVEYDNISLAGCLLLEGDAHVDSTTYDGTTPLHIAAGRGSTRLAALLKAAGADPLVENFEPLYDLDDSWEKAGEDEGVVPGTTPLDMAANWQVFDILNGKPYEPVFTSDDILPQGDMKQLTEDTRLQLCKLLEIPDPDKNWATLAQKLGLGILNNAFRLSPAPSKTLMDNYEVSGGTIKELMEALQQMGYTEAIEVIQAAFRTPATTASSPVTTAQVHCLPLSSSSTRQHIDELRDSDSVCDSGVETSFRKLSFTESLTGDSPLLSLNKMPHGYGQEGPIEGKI

[3] = biological target: T1, Mitogen-activated protein kinase 1 and 3 (ERK2 and ERK1) (Mus musculus); assay: Inhibition LPS-induced ERK1/2 phosphorylation at Thr202/Tyr204 in mouse RAW264.7 cells at 10 uM administered 30 mins prior to LPS challenge measured after 30 mins by Western blotting analysis; format: cell-based; in short: as §1
Rattus norvegicus [4] = assay: Antiinflammatory activity in rat paw edema model assessed as inhibition of carrageenan-induced paw edema at 20 mg/kg, po administered 30 mins prior to carrageenan challenge measured after 4 hrs relative to vehicle-treated control; format: functional
In short: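 Male Sprague–Dawley rats (150–170 g, 5 weeks old); compound dissolved in 0.5% CMC-Na and given orally 30 min before subplantar injection of 0.1 mL 1% carrageenan suspension in saline into the right hind paw, with saline injected into the left. Paw volume read by plethysmometer at 0 h and up to 6 h; n = 6.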

RAW264.7 [5] = assay: Antiinflammatory activity in mouse RAW264.7 cells assessed as inhibition of LPS-induced nitric oxide production administered 30 mins prior to LPS challenge measured after 20 hrs by Griess assay; format: functional, cell-based
In short: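 RAW 264.7 cells at 3 × 10^5 cells/mL in phenol red-free 10% FBS DMEM, pretreated for 30 min, then given 1 μg/mL LPS for 20 h. Nitrite in the medium was read by Griess reaction at 540 nm against a sodium nitrite standard curve. % inhibition was calculated versus vehicle control, and IC50 by nonlinear regression. Mean ± SD of triplicates.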

RAW264.7 [6] = assay: Antiinflammatory activity in mouse RAW264.7 cells assessed as inhibition of LPS-induced iNOS protein expression at 20 uM after 16 hrs by Western blotting analysis relative to control; format: functional
In short: (§2)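 RAW 264.7 cells given LPS (1 μg/mL) with or without compound for 16 h. Cell lysates were Western blotted for iNOS and COX-2 (6−15% SDS-PAGE, PVDF, ECL detection). Performed in triplicate.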

[7] = biological target: T2, Nuclear factor NF-kappa-B p105 subunit (Mus musculus); assay: Inhibition of LPS-induced NFkappaB P50 protein nuclear translocation in mouse RAW264.7 cells at 20 uM after 30 mins by Western blotting analysis relative to control; format: cell-based
In short: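 Macrophages were exposed to compound for 30 min before LPS stimulation, with proteins extracted 30 min later. Nuclear extracts were prepared in Tris/KCl/NP-40 lysis buffer, then 420 mM NaCl buffer, and the cytosolic fraction was kept for IκB-α. Western blot on PVDF with ECL detection. Tests in triplicate; representative of three separate experiments.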

RAW264.7 [8] = assay: Antiinflammatory activity in mouse RAW264.7 cells assessed as inhibition LPS-induced TNF-alpha mRNA expression at 40 uM after 4 hrs by RT-PCR analysis relative to control; format: functional
In short: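 RAW 264.7 cells stimulated with LPS (1 μg/mL) with or without compound for 4 h. Total RNA was isolated and cytokine mRNA was analysed by RT-PCR: 94 °C 4 min, then 25−30 cycles of 94/55/72 °C for 30 s each, then 72 °C 5 min. Products were run on 2% agarose and stained with SYBR-Safe. Triplicate, representative of three experiments.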

RAW264.7 [9] = assay: Antiinflammatory activity in mouse RAW264.7 cells assessed as inhibition of LPS-induced iNOS protein expression at 40 uM after 16 hrs by Western blotting analysis relative to control; format: functional; in short: as §2
RAW264.7 [10] = assay: Antiinflammatory activity in mouse RAW264.7 cells assessed as inhibition LPS-induced TNF-alpha protein expression at 20 uM after 4 hrs by Western blotting analysis relative to control; format: functional
Rattus norvegicus [11] = assay: Antiinflammatory activity in rat paw edema model assessed as inhibition of carrageenan-induced IL-1beta protein expression in paw tissue at 20 mg/kg, po administered 30 mins prior to carrageenan challenge measured after 6 hrs by Western blotting analysis relative to vehicle-treated control; format: functional, organism-based; parameters: dose 20 mg/kg
In short: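 SD rats received compound orally in 0.5% CMC-Na 30 min before subplantar injection of 0.1 mL 1% carrageenan in saline. Paws were removed at 6 h, homogenized, and iNOS, COX-2 and IL-1β were assessed by Western blot. Triplicate, representative of three experiments.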

[12] = biological target: T1, Mitogen-activated protein kinase 1 and 3 (ERK2 and ERK1) (Mus musculus); assay: Inhibition LPS-induced ERK1/2 phosphorylation at Thr202/Tyr204 in mouse RAW264.7 cells at 20 uM administered 30 mins prior to LPS challenge measured after 30 mins by Western blotting analysis; format: cell-based; in short: as §1

In the case of `C=C1C(=O)O[C@@H]2[C@@H]3[C@@]4(C=C[C@@]3(C)[C@]3(C4)C(=O)O[C@@H]4[C@H]5C(C)=CC[C@H]5[C@](C)(O)C[C@H](OC(C)=O)[C@H]43)[C@](C)(O)CC[C@@H]12`, the fold change (FC) [1] is reported as 0.21, the inhibition [2] is reported as “inactive” and the fold change (FC) [3] is reported as 0.76. The inhibition [3] was “Active”, the inhibition in vivo at 20 mg/kg (Rattus norvegicus [4]) was 35% and the IC50 (RAW264.7 [5]) was 6.7 µM. For the same compound, the inhibition (RAW264.7 [5]) was “Dose-dependent effect”, the “fold change (FC)” value (RAW264.7 [6]) was 0.29 and the fold change (FC) [7] was 0.21. The “fold change (FC)” value (RAW264.7 [8]) was 0.1, the “fold change (FC)” value (RAW264.7 [9]) was 0.13 and the “fold change (FC)” value (RAW264.7 [10]) was 0.76. The inhibition (Rattus norvegicus [11]) was “Active” and the fold change (FC) [12] was 0.79.
